This is one part of a sample in which hits are shown more often than they occur.
KDM4C inh – inhibitors of GASC-1 (KDM4C) histone demethylase, primary screen, biochemical, single concentration HTS; AID 720574, 2013; inhibition, % at 12.5 µM; hit rate 0.15% among 96,000; GST-KDM4C 2-372, H3K9me3 peptide, LANCE TR-FRET;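 active = mean replicate inhibition above about 25%, with at least 55% of replicates also reaching it, limit read from the data, passing the limit was not always enough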
Target sequence (Q9H3R0 2-372 limits assumed): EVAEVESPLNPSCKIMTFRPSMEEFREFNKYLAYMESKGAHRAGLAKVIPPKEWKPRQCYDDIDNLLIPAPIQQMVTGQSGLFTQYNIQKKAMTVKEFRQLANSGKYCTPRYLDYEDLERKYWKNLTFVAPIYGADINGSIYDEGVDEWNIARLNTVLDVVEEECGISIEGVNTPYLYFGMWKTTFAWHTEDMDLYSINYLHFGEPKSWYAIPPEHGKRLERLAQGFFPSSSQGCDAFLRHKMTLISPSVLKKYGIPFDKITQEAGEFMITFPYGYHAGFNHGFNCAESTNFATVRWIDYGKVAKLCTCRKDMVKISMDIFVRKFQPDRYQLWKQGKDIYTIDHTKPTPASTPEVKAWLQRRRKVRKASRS
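Assay system: GST-GASC-1 enzyme fragment 2-372 | Amount: 10 nM enzyme | Medium: HEPES buffer, pH 7.5, plus ascorbate | Reagent: H3K9me3 peptide substrate, Fe(II), 2-oxoglutarate | Doses: Single-point compound screen | Incubation: 30 min demethylation and 1 h detection at room temperature | Measured by: LANCE TR-FRET, excitation 340 nm, emissions 618 and 671 nm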
IDH1 R132H inh – inhibitors of IDH1 R132H reductase, primary screen, biochemical, plate reader, single point; Isocitrate dehydrogenase [NADP] cytoplasmic (Homo sapiens), O75874; diaphorase/resazurin fluorescence, 60 min; inhibition, % at 10 µM; hit rate 0.18% among 70,000; AID 624101, 2012; in the data active = inhibition above about 34%;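 note: 0% = DMSO and 100% = no enzyme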
T cruzi growth-1 – T. cruzi intracellular proliferation inhibitors, primary screen, cell-based, beta-gal Tulahuen parasites, NIH3T3 host, luminescence. T. cruzi beta-gal in NIH3T3, GalScreen luminescence, 90 h. inhibition, % at 8.34 µM. hit rate 5.9% among 77,000;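 active = mean inhibition above about 93%, with at least 55% of replicates each passing it, limit read from the data, passing the limit was not always enough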
T cruzi growth-2 – T. cruzi intracellular proliferation inhibitors, confirmation, cell-based, NIH3T3 host, beta-gal parasite, luminescence, cherry-pick. AID 651739, 2012. inhibition, % at 8.35 µM. hit rate 72% among 5,600. shares compounds with T cruzi growth-1. T. cruzi beta-gal in NIH3T3, GalScreen luminescence, 90 h;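 active = mean replicate inhibition above about 95% and at least 55% of replicates individually reaching it, limit read from the data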
T cruzi growth-3 – inhibitors of intracellular T. cruzi replication, confirmation, NIH3T3 host cells, beta-gal parasites, cherry-pick, set 2 | T. cruzi beta-gal in NIH3T3, GalScreen luminescence, 90 h | inhibition, % at 2.09 µM | hit rate 21% among 5,600 | shares compounds with T cruzi growth-1;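 active = mean inhibition above about 95%, with at least 55% of replicates also reaching it, limit read from the data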;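 note: plate controls were neutral control median for no effect and positive control median for full effect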
3T3 cytotox – cytotoxicity in mouse NIH/3T3 fibroblasts, confirmation, cytotoxicity control for T. cruzi proliferation inhibitor project, cell-based, cherry-pick, single point; shares compounds with T cruzi growth-1; NIH/3T3 viability, CellTiter-Glo ATP luminescence, 90 h; cytotoxicity (signal decrease), % at 8.35 µM; hit rate 14% among 5,600; AID 651742, 2012;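 active = mean signal decrease across replicates above about 35% based on untreated-well scatter, with enough replicates individually passing, limit read from the data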;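 note: 0% = median of neutral control wells and 100% = median of positive control wells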
NIH3T3 tox 2 – NIH/3T3 fibroblast cytotoxicity, confirmation, cytotoxicity control, cell-based, cherry-pick, single point, set 2 | shares compounds with T cruzi growth-1 | NIH/3T3 viability, CellTiter-Glo ATP luminescence, 90 h | inhibition, % at 24.9 µM | hit rate 56% among 5,600 | AID 651744, 2012;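 active = mean loss of cell viability signal at or above a set limit, and enough replicates individually reaching it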;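 note: 0% = median of neutral control wells and 100% = median of positive control wells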
Starred values were filed as active, the others as inactive; ? = inconclusive; / = not tested or not shown.

SMILES	KDM4C inh	IDH1 R132H inh	T cruzi growth-1	T cruzi growth-2	T cruzi growth-3	3T3 cytotox	NIH3T3 tox 2
CCS(=O)(=O)N1CCCCN2[C@H](CO)[C@H](c3ccc(-c4ccccc4F)cc3)[C@@H]2C1	-1	/	96*	80	22	18	5
COc1ccc2c3c(n(C)c2c1)[C@@H](CO)N(Cc1cc(F)ccc1F)CC31CN(C(C)=O)C1	-4	/	/	/	/	/	/
CC(C)CC#Cc1ccc2c(c1)O[C@H](CN(C)CC1CCOCC1)[C@H](C)CN([C@H](C)CO)S2(=O)=O	3	/	?	108*	85	22	105*
CCCNC(=O)N1[C@@H]2c3ccc(-c4ccccc4OC)c(=O)n3C[C@H]1[C@H](CO)[C@H]2C(=O)NCC	-2	/	107*	-9	-2	-8	-6
O=C(C[C@@H]1C[C@H]2c3cc(NC(=O)CC4CC4)ccc3O[C@H]2[C@@H](CO)O1)NCc1ccc(-c2ccccc2)cc1	-3	0	3	/	/	/	/
O=C(C1CCC1)N1CCCCN2[C@H](CO)[C@@H](c3ccc(C#CC4(O)CCCC4)cc3)[C@H]2C1	1	/	-20	/	/	/	/
COc1ccc(C#Cc2ccc3c(c2)O[C@H](CN(C)C)[C@@H](C)CN([C@@H](C)CO)S3(=O)=O)cc1	-1	0	?	109*	77	15	103*
O=S(=O)(Cc1ccccc1)N1CCCCN2[C@H](C1)[C@H](c1ccc(-c3cccnc3)cc1)[C@@H]2CO	1	/	98*	60	-7	-7	-17
COc1ccc(NC(=O)Nc2ccc3c(c2)C(=O)N([C@@H](C)CO)C[C@@H](C)[C@H](CN(C)C(=O)Nc2ccc(F)cc2)O3)cc1	13	0	54	/	/	/	/
C[C@H](CO)N1C[C@H](C)[C@@H](CN(C)Cc2ccc(Oc3ccccc3)cc2)Oc2c(NC(=O)c3ccc(-c4nccs4)cc3)cccc2C1=O	-9	1	?	100*	112*	-8	-11
C[C@H](CO)N1C[C@H](C)[C@@H](CN(C)Cc2ccc3c(c2)OCO3)Oc2ccc(NS(=O)(=O)c3ccc(Cl)cc3)cc2CC1=O	1	0	89	/	/	/	/
Cc1noc(C)c1S(=O)(=O)Nc1ccc2c(c1)C(=O)N([C@H](C)CO)C[C@@H](C)[C@H](CN(C)Cc1ccc(C(F)(F)F)cc1)OCCCC[C@H](C)O2	-1	1	95	/	/	/	/
COc1ccccc1CNC(=O)C[C@H]1CC[C@H]2[C@@H](COC[C@H](O)CN2Cc2ccccc2)O1	-2	/	/	/	/	/	/
CN1C(=O)c2ccc(NC(=O)Cn3c(=O)oc4ccccc43)cc2C1=O	/	0	/	/	/	/	/
CCCC#Cc1ccc2c(c1)O[C@H](CN(C)C(=O)NCCC)[C@H](C)CN([C@H](C)CO)S2(=O)=O	0	0	-42	/	/	/	/
COC(=O)[C@@H]1[C@@H](CO)[C@@H]2Cn3c(ccc(-c4ccccc4)c3=O)[C@@H]2N1Cc1cccc(F)c1	7	/	?	26	-17	-8	-1
COc1ccc(NC(=O)Nc2ccc3c(c2)C(=O)N([C@@H](C)CO)C[C@H](C)[C@H](CN(C)S(=O)(=O)c2ccc(Cl)cc2)O3)cc1	0	2	77	/	/	/	/
O=C(Cc1ccccc1)N1CC[C@@H]2[C@@H](CO)Nc3ccc(-c4ccccc4F)cc3[C@@H]21	-3	/	88	/	/	/	/
CN1C(=O)c2cc(NC(=O)c3ccc(F)c(F)c3)ccc2OC[C@H]2O[C@@H](CC(=O)N[C@@H]3CCN(Cc4ccccc4)C3)CC[C@H]21	2	/	110*	116*	86	1	27*
C[C@@H]1CN([C@@H](C)CO)C(=O)c2cc(N(C)C)ccc2O[C@@H]1CN(C)Cc1ccc(-c2ccccc2)cc1	-2	0	78	/	/	/	/
C[C@@H]1CN([C@@H](C)CO)C(=O)c2cc(NC(=O)Nc3cccc4ccccc34)ccc2O[C@@H]1CN(C)Cc1ccc2c(c1)OCO2	-1	0	14	/	/	/	/
CCN1[C@H](C(=O)Nc2ccccc2)[C@@H](CO)[C@@H]2Cn3c(ccc(-c4ccncc4)c3=O)[C@@H]21	1	/	14	/	/	/	/

Screening data (PubChem BioAssay)
